Measured values taken from ChEMBL document CHEMBL1287645, “Synthesis and anti-prion activity evaluation of aminoquinoline analogues” (Eur J Med Chem, 2010).
Calls of active or inactive are those of the source. No cut-off for these calls is given here.

Legend:
[1] = molecular target: Major prion protein (Mesocricetus auratus) (UniProt P04273); assay: Reduction of thioflavin T binding to Syrian hamster prion protein (109-149) at 10 uM after 10 mins by fluorescence assay
Procedure, shortened: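 Peptide at 1.0 µM was incubated with compound at 10 µM in pH 5.0 buffer. After 10 min, thioflavin T was added to 20 µM final. Emission was recorded from 470–520 nm with excitation at 450 nm. The integrated spectral area was corrected for probe emission without peptide. Values are means of three experiments.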

[2] = molecular target: Major prion protein (Mesocricetus auratus) (UniProt P04273); assay: Inhibition of Syrian hamster prion protein (109-149) aggregation assessed as compound concentration required to inhibit 50% aggregation by spectrofluorimetric analysis
Procedure, shortened: (§1)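 Synthetic hamster PrP 109–149 peptide was solubilized in 50 mM MES pH 5.0 with 6 M urea and 10 mM SDS, where it stays unfolded. It was diluted at least 100-fold to 0.5 µM in 50 mM MES pH 5.0 containing increasing compound concentrations. Light scattering (450 nm excitation/emission) was followed over time. Maximum scattering was normalized to the no-compound control (100% aggregation) and to the peptide in 6 M urea (0%). Values are means of three independent measurements.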

[3] = molecular target: Major prion protein (Mesocricetus auratus) (UniProt P04273); assay: Inhibition of Syrian hamster prion protein (109-149) aggregation assessed as changes in light scattering at 1 uM by spectrofluorimetric analysis relative to control; procedure, shortened: as §1
[4] = molecular target: Major prion protein (Mesocricetus auratus) (UniProt P04273); assay: Inhibition of Syrian hamster prion protein (109-149) aggregation assessed as changes in light scattering at 0.2 uM by spectrofluorimetric analysis relative to control; procedure, shortened: as §1
[5] = molecular target: Major prion protein (Mesocricetus auratus) (UniProt P04273); assay: Inhibition of Syrian hamster prion protein (109-149) aggregation assessed as changes in light scattering at 0.1 uM by spectrofluorimetric analysis relative to control; procedure, shortened: as §1

Major prion protein (Mesocricetus auratus), sequence (P04273 whole entry): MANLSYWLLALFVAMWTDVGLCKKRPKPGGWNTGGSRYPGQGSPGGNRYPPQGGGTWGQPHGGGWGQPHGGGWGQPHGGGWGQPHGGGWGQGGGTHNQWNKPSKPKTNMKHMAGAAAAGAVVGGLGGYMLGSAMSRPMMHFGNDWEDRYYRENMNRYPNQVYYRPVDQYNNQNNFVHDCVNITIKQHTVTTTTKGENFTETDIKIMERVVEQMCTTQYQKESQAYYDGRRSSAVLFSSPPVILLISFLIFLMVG

SMILES	Activity [1]	C50 [2] [µM]	inhibition [3] [%]	inhibition [4] [%]	inhibition [5] [%]
Clc1ccc2c(NC3CCCC3)ccnc2c1	Active	> 1	–	–	–
OCCNc1ccnc2cc(Cl)ccc12	Active	> 1	97	–	–
CN(C)CCNc1ccnc2cc(Cl)ccc12	–	> 1	82	–	–
CNc1ccnc2cc(Cl)ccc12	Active	> 0.9	38.6	–	–
NCCNc1ccnc2cc(Cl)ccc12	Active	0.1	7.9	50	50
CCN(CC)CCNc1ccnc2cc(SC(F)(F)F)ccc12	–	> 1	54	–	–
Nc1ccnc2cc(Cl)ccc12	Active	0.2	8.4	50	50
